Shown are actives, neighbours in structure and some others; about 2.5% of the full set was active somewhere.
NSD2 inh: NSD2 histone methyltransferase inhibitors, primary screen, biochemical, AlphaScreen, single concentration, set 2. Histone-lysine N-methyltransferase NSD2 (Homo sapiens), O96028. NSD2 peptide methylation, 120 min. inhibition, % at 12.5 µM. actives 0.54% (n = 310,000). AID 743445, 2014
SR-BI DiI inh: inhibitors of SR-BI mediated HDL lipid uptake, primary screen, ldlA[mSR-BI] cells, fluorescence, single point; Scavenger receptor class B member 1 (Mus musculus), Q61009; ldlA[mSR-BI] CHO cells, DiI-HDL uptake fluorescence, 3 h; inhibition, % at 12.5 µM; actives 0.96% (n = 320,000); AID 488896, 2010;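 active = mean replicate inhibition of at least 70% and a set share of replicates each scoring 70 or more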;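 note: 0% = median of neutral control wells and 100% = median of positive control wells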
Dyrk1A ADPGlo: rat Dyrk1A kinase inhibitors, primary screen, biochemical, single point, plate reader | Dual specificity tyrosine-phosphorylation-regulated kinase 1A (Rattus norvegicus), Q63470 | ADP-Glo luminescence, NFATc1 peptide | inhibition, % at 12.5 µM | actives 0.43% (n = 310,000) | AID 504441, 2011;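 note: plate controls were vehicle with enzyme for no effect and no enzyme for full effect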
dFosB activator: activators of delta FosB homodimer, primary screen, biochemical, fluorescence polarization, TAMRA-CDK5 oligo, single point; Protein FosB (Mus musculus), P13346; purified delta FosB; percent of positive-control signal above neutral wells; activation, % at 25 µM; actives 0.99% (n = 340,000); AID 493131, 2011;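 active = mean activation above about 17%, with every replicate also reaching it, limit read from the data, passing the limit was not always enough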
CDK5 inh: inhibitors of human CDK5/p35 kinase, primary screen, biochemical, single concentration; actives 0.01% (n = 330,000); inhibition, % at 10 µM; Recombinant CDK5/p35, ADP-Glo luminescence, 60 min;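 active = highest replicate inhibition of at least 50% and at least 75% of replicates reaching 50%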;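 note: plate controls were DMSO neutral control for no effect and GW8510 at 10 µM for full effect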
SR-BI uptake up: activators of SR-BI mediated DiI-HDL uptake, primary screen, ldlA[mSR-BI] CHO cells, DiI fluorescence; AID 504775, 2011; actives 0.096% (n = 320,000); activation, % at 12.5 µM; 3 h; 100 = double the neutral-control signal;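 active = mean replicate activation of at least 60% and every replicate at or above 60%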;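 note: 0% = median plate neutral-control signal and 100% = twice that signal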
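Assay system: LDL receptor-deficient CHO ldlA cells overexpressing murine SR-BI / Medium: BSA-supplemented, HEPES-buffered Ham's F12, pH 7.4 / Probe or stimulus: DiI-labelled HDL at 10 µg/mL final / Timing: compound with DiI-HDL co-incubation, 3 h at 37 °C / Technique: bottom-read cell fluorescence after medium removal, ex 550/em 595 nm / Measure: HDL uptake via cellular fluorescence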
An asterisk follows results filed as active; · = not tested or not shown. Cut-off read from the data, not from the text of the source, unless noted: active = inhibition above about 50%; inactive = the rest.

SMILES	NSD2 inh	SR-BI DiI inh	Dyrk1A ADPGlo	dFosB activator	CDK5 inh	SR-BI uptake up
Cc1ccc(N2CC(C(=O)NCCN3CCOCC3)CC2=O)cc1 (centres undefined)	-4	·	-1	-1	-2	·
COc1ccccc1CC(=O)Nc1ccc(NC(=O)c2cccs2)cc1	4	29	-2	17*	-3	·
CC(C)CN(CC(C)C)C(=O)c1cn(C(C)c2ccccc2)nn1 (centres undefined)	-10	·	·	·	·	·
COc1ccc(C(=O)NCCCC2CCCC2)cc1OC1CCN(C(C)C)CC1	2	·	·	·	·	·
COc1ccccc1/C=N/NC(=O)c1cccc(OC(F)(F)C(F)F)c1	-3	·	1	-1	2	·
COc1ccc(C2=Nc3cccc4cccc(c34)N2)cc1	7	-13	-4	55*	1	13
O=C(Nc1ccc(S(=O)(=O)N2CCOCC2)cc1)c1cc(-c2cc(Cl)ccc2O)n[nH]1	-7	·	6	-2	-3	·
COc1ccc(OC)c(NC(=O)O[C@@H]2CC[C@@]34CCCN3C(=O)CCC[C@H]4C2)c1	0	·	·	·	·	·
CC1CC(C)CN(CCCNC(=O)CN2C(=O)CSc3ccc(S(=O)(=O)N4CCOCC4)cc32)C1 (centres undefined)	-3	-27	2	-9	0	27
CCN(CC)S(=O)(=O)c1ccc2oc(C(=O)Nc3ccc(OC)cc3OC)c(C)c2c1	-4	77*	4	-6	0	-77
Cc1ccc(C(=O)COC(=O)c2ccc(O)cc2)cc1	-2	-15	-1	-2	0	15
COc1ccc(Cl)cc1-c1cc(C(=O)NCc2ccccc2)[nH]n1	-1	·	·	·	·	·
CCOC(=O)c1sc2nc(SC)nc(-c3ccc(Cl)cc3)c2c1N	·	87*	-6	6	3	-87
C[C@H](NC(=O)OCc1ccccc1)C(=O)NNC(=O)[C@H](C)NC(=O)OCc1ccccc1	·	-13	8	5	2	13
Cc1ccc(S(=O)(=O)N2CCN(CC(=O)Nc3ccnn3C3CCCC3)CC2)cc1	7	-6	·	2	0	6
Cn1cc(C(=O)N/N=C/c2c(O)ccc3ccccc23)ccc1=O	-1	102*	1	10	2	-102
COc1ccc(/C=C2\SC(N)=NC2=O)cc1Br	0	25	39	-22	1	-25
COc1cc(-c2ccc(Nc3ccccc3C(=O)O)c(OC)c2)ccc1Nc1ccccc1C(=O)O	80*	9	39	-16	0	-9
CC(C)CN(C(=O)CSc1nnc(C2CC2)n1-c1ccccc1)C1CCS(=O)(=O)C1 (centres undefined)	-1	-4	2	-10	0	4
CCOC(=O)C1=C(COC(=O)c2sccc2C)NC(=O)NC1C (centres undefined)	-5	0	2	-5	-1	0
CN(C(=O)CCN1C(=O)S/C(=C\c2ccccc2)C1=O)C1CCS(=O)(=O)C1 (centres undefined)	-1	-29	4	-3	-1	29
COc1ccc(/C=C2\Sc3ccc(C(=O)NCCCN4CCCC4)cc3N(C)C2=O)cc1OC	17	78*	-2	-28	-1	-78
Cc1cccc(C(=O)Nc2cc(NC(=O)c3cccs3)ccc2C)c1	-3	74*	8	-3	-2	-74
CCOc1ccccc1-c1c2cc(O)c(=O)cc-2oc2cc(O)c(O)cc12	·	73*	6	51*	7	-73
Cc1cc(N/N=C/c2ccc(O)cc2O)nc(-c2ccccc2O)n1	0	114*	-2	-2	-3	-114
CC(=O)Nc1ccc(NC(=O)c2cc(=O)c3ccc(C)cc3o2)cc1	0	21	-3	-2	2	-21
CCc1c(C(=O)N/N=C/c2sccc2C)nnn1-c1nonc1N	-4	77*	-3	14	0	-77

High-throughput results deposited in PubChem by Broad Institute.
